Results on 2 compounds are retold here after ChEMBL document CHEMBL5244268, “Preventing Candida albicans biofilm formation using aromatic-rich piperazines” (Bioorg Med Chem, 2020).

The test system of series [1] is Candida albicans. The series is described as follows: Antibiofilm activity against Candida albicans ATCC 28366 assessed as inhibition of nitrogen deprivation induced morphological switching at 8 ug/ml incubated for 4 hrs in SLAD media by microscopic analysis. Type of series: functional, organism-based. Particulars: dose 8.0 µg/ml. In outline:
(§1)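 Yeast-form cells grown overnight in YPD at 30 °C. 50 µL inoculated into 5 mL hypha-inducing medium (e.g., Spider: 1% nutrient broth, 1% mannitol, 0.2% K2HPO4, pH 7.2) containing two-fold dilutions, then 4 h at 37 °C. At least 100 cells per replicate counted as hypha (pseudohyphae and intermediates included) or yeast. Compound-free control for maximal conversion. At least two independent experiments in triplicate.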

The test system of series [2] is Candida albicans. Nature of the series: Antibiofilm activity against Candida albicans LAM-1 assessed as inhibition of morphogenesis at 8 ug/ml incubated for 4 hrs in spider medium by microscopic analysis. To be noted: dose 8.0 µg/ml. Type of series: functional, organism-based. In outline: as §1
The subject of series [3] is Candida albicans. The series is described as follows: Antibiofilm activity against Candida albicans ATCC 28366 assessed as reduction in fungal growth at 8 ug/ml incubated for 4 hrs in spider medium by plate count determination. The series is classed as functional, organism-based. To be noted: dose 8.0 µg/ml. In outline:
(§2)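 After the 4 h, 37 °C morphogenesis incubation in Spider medium (YPD overnight inoculum, 50 µL into 5 mL), OD660 measured to follow fungal growth; C. albicans viability confirmed by plate count.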

In series [4] the test system is Candida albicans. Nature of the series: Antibiofilm activity against Candida albicans ATCC 28366 assessed as inhibition of morphogenesis at 8 ug/ml incubated for 4 hrs in spider medium by microscopic analysis. The series is classed as functional, organism-based. Particulars: dose 8.0 µg/ml. In outline:
as §1

In series [5] the test system is Candida albicans. Nature of the series: Antibiofilm activity against Candida albicans ATCC 28366 assessed as inhibition of morphological switching at 8 ug/ml incubated for 4 hrs in YPD medium with fetal bovine serum by microscopic analysis. The series is classed as functional, organism-based. Particulars: dose 8.0 µg/ml. In outline: as §1
Series [6] concerns Candida albicans. Nature of the series: Antibiofilm activity against Candida albicans ATCC 28366 assessed as inhibition of filamentation at 8 ug/ml incubated for 4 hrs in Lee's medium by microscopic analysis. Particulars: dose 8.0 µg/ml. The series is classed as functional, organism-based. In outline:
as §1

In series [7] the test system is Candida albicans. Nature of the series: Antibiofilm activity against Candida albicans ATCC 28366 assessed as inhibition of N-acetylglucosamine induced morphological switching at 8 ug/ml incubated for 4 hrs by microscopic analysis. The series is classed as functional, organism-based. To be noted: dose 8.0 µg/ml. In a few lines:
as §1

For series [8], the system named is Candida albicans. The series is described as follows: Antibiofilm activity against Candida albicans LAM-1 assessed as reduction in fungal growth at 8 ug/ml incubated for 4 hrs in spider medium by plate count determination. Type of series: functional, organism-based. To be noted: dose 8.0 µg/ml. In outline:
as §2

In series [9] the test system is Candida albicans. The series is described as follows: Antibiofilm activity against Candida albicans ATCC 28366 incubated for 24 to 48 hrs by crystal violet staining based absorbance spectrometry analysis. Type of series: functional, organism-based. Particulars: time 24-48 hrs. In a few lines:
(§3)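 Overnight cultures (37 °C, aerobic, Sabouraud pH 7.0) adjusted to OD660 0.2, mixed 1:1 with two-fold serial dilutions in medium and incubated at 37 °C. Biofilm stained with crystal violet, dye released in 75% ethanol, A550 read. Growth relative to compound-free wells (100%) after blank subtraction. At least two independent experiments in triplicate, t test.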

The test system of series [10] is Candida albicans. Nature of the series: Antifungal activity against Candida albicans ATCC 28366 assessed as reduction in fungal growth incubated for 24 hrs by plate count determination. The series is classed as functional, organism-based.
The subject of series [11] is Candida albicans. Nature of the series: Antibiofilm activity against Candida albicans ATCC 28366 assessed as small subpopulation of hyphae formation at 2 ug/ml incubated for 4 hrs in spider medium by microscopic analysis. The series is classed as functional, organism-based. Particulars: dose 2.0 µg/ml. In a few lines: as §1
The subject of series [12] is Candida albicans. Nature of the series: Antibiofilm activity against Candida albicans ATCC 28366 assessed as reduction in filamentation by measuring joint hyphae cell elongation at 1 ug/ml incubated for 4 hrs in spider medium by microscopic analysis. The series is classed as functional, organism-based. Particulars: dose 1.0 µg/ml. In a few lines:
as §1

Series [13] has as its system Candida albicans. Nature of the series: Antibiofilm activity against Candida albicans ATCC 28366 assessed as short hyphae formation at 2 ug/ml incubated for 4 hrs in spider medium by microscopic analysis. The series is classed as functional, organism-based. To be noted: dose 2.0 µg/ml. In a few lines: as §1
In series [14] the test system is Candida albicans. The series is described as follows: Antibiofilm activity against Candida albicans LAM-1 assessed as reduction in fungal growth at 1 to 4 ug/ml incubated for 4 hrs in spider medium by plate count determination. The series is classed as functional, organism-based. To be noted: dose 1-4 µg/ml. In a few lines:
as §2

Series [15] has as its system Candida albicans. Nature of the series: Antibiofilm activity against Candida albicans ATCC 28366 assessed as reduction in fungal growth at 1 to 4 ug/ml incubated for 4 hrs in spider medium by plate count determination. Particulars: dose 1-4 µg/ml. Type of series: functional, organism-based. In outline:
as §2

The nature of series [16]: Cytotoxicity against human B11 cells assessed as reduction in cell viability at 96 ug/ml incubated for 2 hrs by MTT assay. To be noted: b11, 2 h, dose 96 µg/ml. Type of series: toxicity, cell-based. In outline: (§4)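 B11 human oral epithelial cells in K-SFM with bovine pituitary extract and EGF, grown to confluence (1 × 10⁵ cells/well, 37 °C, 5% CO2). Treated with two-fold dilutions from 96 to 1.5 µg/mL for 2 or 24 h, then MTT viability read. Triplicate, mean ± SD.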

A short description of series [17]: Cytotoxicity against human B11 cells assessed as reduction in cell viability at >=24 ug/ml incubated for 24 hrs by MTT assay. Particulars: b11, 24 h, dose > 24 µg/ml. Type of series: toxicity, cell-based. In a few lines:
as §4

The subject of series [18] is Candida albicans. The series is described as follows: Antibiofilm activity against Candida albicans ATCC 28366 assessed as inhibition of biofilm formation at 0.5 to 32 ug/ml incubated for 24 to 48 hrs by crystal violet staining based absorbance spectrometry analysis. Type of series: functional, organism-based. Particulars: dose 0.5-32 µg/ml, time 24-48 hrs. In a few lines: as §3

Series [19] has as its system Candida albicans. The series is described as follows: Antibiofilm activity against Candida albicans ATCC 28366 assessed as disruption of preformed biofilm incubated for 12 hrs by crystal violet staining based absorbance spectrometry analysis. The series is classed as functional, organism-based. In outline: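 Mature biofilms grown 36 to 48 h in Sabouraud pH 7.0 without compound; medium and free cells removed, rinsed with 50 mM PBS pH 7.0, then two-fold serial dilutions in PBS added for 12 h at 37 °C. Residual biofilm stained with crystal violet, dye released in 75% ethanol, A550 read. PBS-treated biofilms as controls.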

Series [20] deals with Candida albicans. The series is described as follows: Antibiofilm activity against FITC labeled Candida albicans ATCC 28366 in human GMSM-K cells assessed as reduction in fungal adherence to cells incubated for 4 hrs by fluorescence microscopic analysis. The series is classed as functional, organism-based. Particulars: dose 6-48 µg/ml. In outline: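 Confluent GMSM-K monolayers (DMEM, 10% FBS) pre-incubated 30 min with two-fold dilutions in DMEM (37 °C, 5% CO2). FITC-labelled yeast (0.03 mg/mL FITC in 0.5 M NaHCO3 pH 8, 30 min, 37 °C) added at MOI 10³ for 4 h. After PBS washes, fluorescence read (ex 495/em 525 nm) as % of compound-free wells. Two independent experiments in triplicate.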

In series [21] the test system is Candida albicans. The series is described as follows: Antifungal activity against Candida albicans ATCC 28366 assessed as reduction in fungal growth at up to 64 ug/ml incubated for 24 hrs by plate count determination. The series is classed as functional, organism-based. To be noted: dose <= 64.0 µg/ml.
Series [22] relates to Candida albicans. The series is described as follows: Antibiofilm activity against Candida albicans ATCC 28366 at 1 ug/ml incubated for 24 to 48 hrs by crystal violet staining based absorbance spectrometry analysis. Type of series: functional, organism-based. To be noted: dose 1.0 µg/ml, time 24-48 hrs. In outline:
as §3

The test system of series [23] is Candida albicans. The series is described as follows: Antifungal activity against Candida albicans ATCC 28366 assessed as inhibition of fungal growth incubated for 24 hrs by plate count determination. The series is classed as functional. In a few lines: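 Biofilm-assay setup (Sabouraud pH 7.0, inoculum OD660 0.2, serial two-fold dilutions, 37 °C). […] Highest value kept when replicates differ. At least two independent experiments in triplicate.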

The test system of series [24] is Candida albicans. The series is described as follows: Antibiofilm activity against Candida albicans ATCC 28366 assessed as inhibition of morphological switching at 1 ug/ml incubated for 4 hrs in YPD medium with fetal bovine serum by microscopic analysis. Particulars: dose 1.0 µg/ml. Type of series: functional, organism-based. In outline: as §1
Series [25] concerns Candida albicans. The series is described as follows: Antibiofilm activity against Candida albicans ATCC 28366 assessed as reduction in hyphae formation at 4 ug/ml incubated for 4 hrs in spider medium by microscopic analysis. To be noted: dose 4.0 µg/ml. Type of series: functional, organism-based. In a few lines: as §1
For series [26], the system named is Candida albicans. The series is described as follows: Antibiofilm activity against Candida albicans ATCC 28366 assessed as inhibition of N-acetylglucosamine induced morphological switching at 1 to 4 ug/ml incubated for 4 hrs by microscopic analysis. To be noted: dose 1-4 µg/ml. Type of series: functional, organism-based. In a few lines: as §1
In series [27] the test system is Candida albicans. The series is described as follows: Antibiofilm activity against Candida albicans LAM-1 at 4 ug/ml incubated for 24 to 48 hrs by crystal violet staining based absorbance spectrometry analysis. To be noted: dose 4.0 µg/ml, time 24-48 hrs. Type of series: functional, organism-based. In outline:
as §3

The test system of series [28] is Candida albicans. Nature of the series: Antibiofilm activity against Candida albicans ATCC 28366 assessed as inhibition of filamentation at 2 ug/ml incubated for 4 hrs in Lee's medium by microscopic analysis. Type of series: functional, organism-based. Particulars: dose 2.0 µg/ml. In outline:
as §1

Series [29] has as its system Candida albicans. The series is described as follows: Antibiofilm activity against Candida albicans ATCC 28366 assessed as inhibition of morphogenesis at 1 to 4 ug/ml incubated for 4 hrs in spider medium by microscopic analysis. The series is classed as functional, organism-based. Particulars: dose 1-4 µg/ml. In outline:
as §1

Series [30] has as its system Candida albicans. The series is described as follows: Antibiofilm activity against Candida albicans ATCC 28366 assessed as inhibition of nitrogen deprivation induced morphological switching at 1 to 4 ug/ml incubated for 4 hrs in SLAD media by microscopic analysis. Type of series: functional, organism-based. Particulars: dose 1-4 µg/ml. In outline:
as §1

The structures appear in SMILES notation. Values after ≈ are worked out from the molar mass of the structure shown. Active and inactive are the calls of the source. The rule behind the calls is not given here.

Take `CN1C[C@H](Cc2ccc(OCc3ccccc3)cc2)N(C)C[C@@H]1Cc1ccccc1`: the inhibition result in series [1], in series [2], in [4], in series [5], in series [6] and in series [7] was “inactive” in each case. The outcome in series [3], in series [8], in [9] and in series [10] was inactive.

Turning to `c1ccc(COc2ccc(C[C@H]3CN[C@@H](Cc4ccccc4)CN3)cc2)cc1`, the outcome in [11], in series [13], in [22], in [25] and in [27] was Active. For the same compound, the outcome in [12], in series [14], in series [15], in [19] and in series [21] was inactive. The Activity result was “Toxic” in series [16], “Toxic” in series [17] and “Dose-Dependent Effect” in [20]. The inhibition entry in series [18], in series [24], in series [28] and in series [29] was “Active” in each case. Besides, the MIC in series [23] came out at 96 µg/mL (≈ 258 µM). Also, the inhibition entry in [26] and in series [30] was “inactive” throughout.
